Measurements reported in ChEMBL document CHEMBL4382268, “Glycyrrhetinic acid derivatives containing aminophosphonate ester species as multidrug resistance reversers that block the NF-κB pathway and cell proliferation” (Bioorg Med Chem Lett, 2018).

Tests used:
[1] = Inhibition of TNF-alpha induced NF-kappaB activation in human A549 cells after 7 hrs by Bright-Glo luciferase reporter gene assay; format: cell-based
Summary of the method: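 A549 cells transiently cotransfected with an NF-κB-Luc reporter and stimulated with TNF-α. Luciferase read-out of inhibition gives IC50, the mean of at least three independent experiments each with triplicates.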

MGC-803 = test: Antiproliferative activity against human MGC803 cells after 48 hrs by MTT assay; format: functional, cell-based; settings: MGC-803, 48 h
Summary of the method: (§1)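 MTT read-out of antiproliferative activity across cancer lines HepG-2, NCI-H460, MGC-803, A549 and MG-63 and normal liver line HL-7702. IC50 given as mean ± S.D. of three separate experiments, each run in triplicate.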

HepG2 = test: Antiproliferative activity against human HepG2 cells after 48 hrs by MTT assay; format: functional, cell-based; settings: HepG2, 48 h; summary of the method: as §1
SK-OV-3 = test: Growth inhibition of cisplatin sensitive human SKOV3 cells after 48 hrs by MTT assay; format: functional, cell-based; settings: SK-OV-3, 48 h
Summary of the method: (§2)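 MTT growth inhibition in the paired ovarian lines, cisplatin-sensitive SK-OV-3 and cisplatin-resistant SK-OV-3/CDDP. IC50 given as mean ± S.D. of three separate experiments, each in triplicate.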

L02 = test: Antiproliferative activity against human HL-7702 cells after 48 hrs by MTT assay; format: functional, cell-based; settings: L02, 48 h; summary of the method: as §1
[2] = Selectivity ratio of IC50 for cisplatin-resistant human SKOV3/DDP cells to IC50 for cisplatin sensitive human SKOV3 cells; format: functional
Summary of the method: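 IC50 determined in resistant SK-OV-3/CDDP cells divided by IC50 in parental SK-OV-3 cells. Each IC50 by MTT, three separate experiments each in triplicate.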

A549 = test: Antiproliferative activity against human A549 cells after 48 hrs by MTT assay; format: functional, cell-based; settings: A549, 48 h; summary of the method: as §1
[3] = Growth inhibition of cisplatin-resistant human SKOV3/DDP cells after 48 hrs by MTT assay; format: functional; settings: SK-OV-3, 48 h; summary of the method: as §2
MG-63 = test: Antiproliferative activity against human MG63 cells after 48 hrs by MTT assay; format: functional, cell-based; settings: MG-63, 48 h; summary of the method: as §1
NCI-H460 = test: Antiproliferative activity against human NCI-H460 cells after 48 hrs by MTT assay; format: functional, cell-based; settings: NCI-H460, 48 h; summary of the method: as §1
[4] = Homo sapiens, A549, 7 h, read-out: IC50

Compound | IC50 [1, 4] [µM] | IC50 (MGC-803) [µM] | IC50 (HepG2) [µM] | IC50 (SK-OV-3) [µM] | IC50 (L02) [µM] | Ratio IC50 [2] | IC50 (A549) [µM] | IC50 [3] [µM] | IC50 (MG-63) [µM] | IC50 (NCI-H460) [µM] | IC50 ([1]; a549)
CC1(C)[C@@H](O)CC[C@]2(C)[C@H]3C(=O)C=C4[C@@H]5C[C@@](C)(C(=O)O)CC[C@]5(C)CC[C@@]4(C)[C@]3(C)CC[C@@H]12 [ENOXOLONE] | > 30 | > 50 | 44.5 | 45.6 | > 50 | 1.08 | 36.1 | 49.4 | > 50 | 37.6 | –
CCOP(=O)(OCC)C(Nc1ccc(CC(=O)NCCCNC(=O)[C@@]2(C)CC[C@]3(C)CC[C@]4(C)C(=CC(=O)[C@@H]5[C@@]6(C)CC[C@H](O)C(C)(C)[C@@H]6CC[C@]54C)[C@@H]3C2)cc1)c1cccc(Br)c1 (stereo partly drawn) | – | > 50 | > 50 | – | > 50 | – | > 50 | – | > 50 | > 50 | Not Active
CCOP(=O)(OCC)C(Nc1ccc(CC(=O)NCCCCNC(=O)[C@@]2(C)CC[C@]3(C)CC[C@]4(C)C(=CC(=O)[C@@H]5[C@@]6(C)CC[C@H](O)C(C)(C)[C@@H]6CC[C@]54C)[C@@H]3C2)cc1)c1cccc(F)c1 (stereo partly drawn) | > 30 | > 50 | > 50 | – | > 50 | – | > 50 | – | > 50 | > 50 | –
CCOP(=O)(OCC)C(Nc1ccc(CC(=O)NCCCCNC(=O)[C@@]2(C)CC[C@]3(C)CC[C@]4(C)C(=CC(=O)[C@@H]5[C@@]6(C)CC[C@H](O)C(C)(C)[C@@H]6CC[C@]54C)[C@@H]3C2)cc1)c1cccc(Br)c1 (stereo partly drawn) | > 30 | > 50 | > 50 | – | > 50 | – | > 50 | – | > 50 | > 50 | –
CCOP(=O)(OCC)C(Nc1ccc(CC(=O)NCCCNC(=O)[C@@]2(C)CC[C@]3(C)CC[C@]4(C)C(=CC(=O)[C@@H]5[C@@]6(C)CC[C@H](OC(C)=O)C(C)(C)[C@@H]6CC[C@]54C)[C@@H]3C2)cc1)c1ccc(F)cc1 (stereo partly drawn) | 3.01 | 16.3 | 15.3 | 10.1 | > 50 | 1.32 | 15 | 13.4 | 13.7 | 14.9 | –
CCOP(=O)(OCC)C(Nc1ccc(CC(=O)NCCCCNC(=O)[C@@]2(C)CC[C@]3(C)CC[C@]4(C)C(=CC(=O)[C@@H]5[C@@]6(C)CC[C@H](O)C(C)(C)[C@@H]6CC[C@]54C)[C@@H]3C2)cc1)c1ccc(Br)cc1 (stereo partly drawn) | 16.3 | 30.9 | 29.2 | – | > 50 | – | 24.9 | – | 24.6 | 25.2 | –
CCOP(=O)(OCC)C(Nc1ccc(CC(=O)NCCCCNC(=O)[C@@]2(C)CC[C@]3(C)CC[C@]4(C)C(=CC(=O)[C@@H]5[C@@]6(C)CC[C@H](OC(C)=O)C(C)(C)[C@@H]6CC[C@]54C)[C@@H]3C2)cc1)c1ccc(Br)cc1 (stereo partly drawn) | 11.1 | 17.4 | 19.8 | – | > 50 | – | 17.3 | – | 19.2 | 10.2 | –
CCOP(=O)(OCC)C(Nc1ccc(CC(=O)NCCCCNC(=O)[C@@]2(C)CC[C@]3(C)CC[C@]4(C)C(=CC(=O)[C@@H]5[C@@]6(C)CC[C@H](O)C(C)(C)[C@@H]6CC[C@]54C)[C@@H]3C2)cc1)c1ccc(F)cc1 (stereo partly drawn) | 6.09 | 18.3 | 20.2 | – | > 50 | – | 19.8 | – | 12.4 | 19.4 | –
CCOP(=O)(OCC)C(Nc1ccc(CC(=O)NCCCNC(=O)[C@@]2(C)CC[C@]3(C)CC[C@]4(C)C(=CC(=O)[C@@H]5[C@@]6(C)CC[C@H](O)C(C)(C)[C@@H]6CC[C@]54C)[C@@H]3C2)cc1)c1cccc(OC)c1 (stereo partly drawn) | – | 45.2 | > 50 | – | > 50 | – | > 50 | – | 46.6 | > 50 | Not Active
CCOP(=O)(OCC)C(Nc1ccc(CC(=O)NCCCCNC(=O)[C@@]2(C)CC[C@]3(C)CC[C@]4(C)C(=CC(=O)[C@@H]5[C@@]6(C)CC[C@H](OC(C)=O)C(C)(C)[C@@H]6CC[C@]54C)[C@@H]3C2)cc1)c1ccccc1 (stereo partly drawn) | 13.2 | 15.2 | 26.3 | – | > 50 | – | 23.1 | – | 20.2 | 13.2 | –
CCOP(=O)(OCC)C(Nc1ccc(CC(=O)NCCCNC(=O)[C@@]2(C)CC[C@]3(C)CC[C@]4(C)C(=CC(=O)[C@@H]5[C@@]6(C)CC[C@H](O)C(C)(C)[C@@H]6CC[C@]54C)[C@@H]3C2)cc1)c1ccccc1 (stereo partly drawn) | 28.2 | 31.1 | 40.4 | – | > 50 | – | 36 | – | 31 | 46.1 | –
